# Compound activity: PubChem BioAssay, several laboratories
# Sampled rows, rich in hits. Any-hit rate of the full collection: about 27%.
# CYP2C19 activ: increases human CYP2C19 enzyme activity. 96,000 tested, under 10 active. AID 1025. activation factor at 5 µM. P33261. recombinant CYP2C19, luciferin-H EGE luminescence; hits give high values; 0 = fully inhibited enzyme, 1 = untreated enzyme;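 active means activation factor of at least 2 at 5 µM in the primary screen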;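 further: 0 = wells with 2.5 mM tranylcypromine and 1 = vehicle-only wells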
# Rev-RRE block: disrupts HIV-1 Rev binding to RRE RNA | P05866 | Rev peptide-RRE RNA binding, FRET | inhibition, % at 8 µM | 97,000 tested, 0.79% active | AID 704;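 active means inhibition above the screen-wide mean plus 3 SD, cut at about 35% in these data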;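 further: 0% = median DMSO wells and 100% = median Neomycin B control wells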
#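 assay system = Cy5-tagged RRE RNA duplex with fluorescein-tagged Rev peptide | incubation = 5 + 15 min at 25 °C | also added = labelled Rev peptide | measure = % inhibition of FRET ratio versus controls | benchmarks = DMSO wells as 0% and neomycin B wells as 100% inhibition | measured by = FRET fluorescence readout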
# CYP2C9 act: CYP2C9 (human) activation; recombinant CYP2C9, luciferin-H conversion, luminescence; hits give high values; factor 1 = untreated enzyme, 0 = blocked; 96,000 tested, 1.4% active; P11712; AID 1024; activation factor at 5 µM;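 active means activation factor of 2 or more for CYP2C9 at a 5 µM dose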;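 further: 0 = sulfaphenazole-blocked wells and 1 = vehicle-only wells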
# CYP2C9 inh: inhibitors of human CYP2C9; 96,000 tested, 20% active; CYP2C9 Supersomes, luciferin-H conversion, luminescence; inhibition, % at 5 µM; P11712; AID 777;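 active means blocking of liver enzyme CYP2C9 beyond about 50% at 5 µM, limit read from the data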
# Cav3 T inh: human Cav3.2 channel inhibition, primary screen; O95180; Cav3.2-expressing cells, Fluo-4 calcium fluorescence FDSS; hits give low values; B-score at 10 µM; 100,000 tested, 4% active;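 active means single-dose well whose peak fluorescence ratio is a statistical outlier from its plate by either plate-standardised score or position-corrected B-score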
# CYP2C19 inhib: human CYP2C19 inhibition; CYP2C19 Supersomes, luciferin-H EGE luminescence, 30 min; inhibition, % at 5 µM; 96,000 tested, 21% active;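 active means CYP2C19 inhibition above a set limit at 5 µM in the primary screen, cut at about 50% in these data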;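 further: plate controls were negative control wells for no effect and 2.5 mM tranylcypromine positive control for full effect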
# * marks the source's active call; other numbers are inactive results; / = not tested or not shown.
SMILES,CYP2C19 activ,Rev-RRE block,CYP2C9 act,CYP2C9 inh,Cav3 T inh,CYP2C19 inhib
COc1ccc(S(=O)(=O)NCc2csc(-c3cccnc3)n2)cc1,0.1,1,0.3,68*,-0.041,91*
CCOC(=O)C1=C(C)N=c2s/c(=C/c3ccccc3)c(=O)n2C1c1ccc(OC)c(OC)c1 (configuration not stated),0.6,6,0.6,44,-0.33,38
COc1ccc(/C=C/C(=O)c2nc3ccccc3n2CC(=O)c2ccc(OC)cc2)cc1,0.6,9,0.7,28,-4.2,39
Cc1nc(N2CCC(C(N)=O)CC2)c2nnn(Cc3ccccc3)c2n1,1.1,/,1,-2,0.75,-5
Cc1ccc(/C=C2/CCc3c([nH]c4ccccc34)C2=O)cc1,0.4,7,0.8,24,/,63*
NNC(=O)c1cnn(Cc2ccccc2)c1N,/,-2,/,/,-0.15,/
COc1ccc(-n2ncc3c(NCCCn4ccnc4)ncnc32)cc1,/,2,/,/,-0.0085,/
CCn1c(SCc2nc3cc(OC)c(OC)cc3c(=O)[nH]2)nnc1-c1ccncc1,0.9,1,1,0,0.47,6
CC1Cc2ccccc2N1CC(=O)NC(=O)NCc1ccco1 (configuration not stated),0.2,3,0.4,55*,0.14,83*
O=C(NCc1ccccc1)c1ccc2nc(-c3ccco3)c(-c3ccco3)nc2c1,0.6,-21,0.2,77*,-0.29,36
CSc1nc(-c2ccco2)nn1S(C)(=O)=O,1.1,7,1.3,-26,-0.0045,-14
CC1CC(N(C(=O)c2ccccc2Cl)c2ccccc2)c2ccccc2N1 (configuration not stated),0.9,0,0.9,10,/,7
CCCCC(CC)CNC(=O)c1cccs1 (configuration not stated),0.1,3,0.1,91*,-1.3,88*
COc1ccccc1NS(=O)(=O)c1ccc(OC)c(OC)c1,0,8,2.6*,-159,1.7,99*
S=c1[nH]nc(CSc2nc3ccccc3s2)o1,1.1,3,1,-2,1.1,-12
CCOC(=O)N1CCN(C(=O)COc2ccc(S(=O)(=O)NCc3ccccc3)cc2)CC1,1,8,0.8,20,0.44,-4
COc1ccccc1N1CCN(C(=O)CSc2nc3ccccc3o2)CC1,0.4,5,0.7,34,0.095,64*
CC(=O)NC1(c2cccc(F)c2)CCN(C(=O)Nc2ccc(C#N)cc2)CC1,1.1,0,1,4,1.2,-9
CC1CCN(Cc2nc3c(c(=O)n(C)c(=O)n3C)n2CCCc2ccccc2)CC1,0.9,8,0.6,40,-1.5,7
Cc1ccc(-n2c(C)cc(C(=O)OCC(=O)N(CC(C)C)C3CCS(=O)(=O)C3)c2C)cc1 (configuration not stated),0.9,4,0.9,11,-8.2*,10
COc1ccc(S(=O)NC2CCCCC2)c(OC)c1C (configuration not stated),0.7,0,1,2,0.4,26
Oc1c(Cl)cc(Cl)c2c1NCCC2,0.6,2,1,-2,-0.099,39
CC(C)NC(=O)c1onc(CSc2ccc(Cl)cc2)c1C(=O)O,0.8,-4,0.3,70*,-0.21,19
CCOC(=O)c1sc(=S)n(Cc2ccccc2)c1N,0.7,7,0.2,79*,-6.7*,28
CCCNc1nc2c(c(=O)n(C)c(=O)n2C)n1CCc1ccccc1,0.6,4,0.8,20,0.93,36
SMILES,CYP2C19 activ,Rev-RRE block,CYP2C9 act,CYP2C9 inh,Cav3 T inh,CYP2C19 inhib
O=C(COC(=O)C1(c2ccc(Cl)cc2)CCCC1)NC1CCS(=O)(=O)C1 (configuration not stated),0.7,2,1,4,0.62,27
O=C(Nc1ccc(-n2cnnn2)cc1)C1CCCN1C(=O)NC1CCCCC1 (configuration not stated),0.3,6,0.4,59*,0.11,66*
COc1ccc(OC)c(S(=O)(=O)Nc2cc(Cl)cc(Cl)c2)c1,/,8,/,/,-2.5,/
COc1ccc2[nH]c(=O)c3c(c2c1)OC(C)(C)C=C3,0.8,5,0.5,48,0.96,16
COc1ccc(C(=O)COC(=O)C(CCCCN2C(=O)C3C4C=CC(C4)C3C2=O)N2C(=O)C3C4C=CC(C4)C3C2=O)cc1 (configuration not stated),/,-2,/,/,-3.7*,/
Cc1cccc(-n2c(C)n[nH]c2=S)c1C,1.2,3,1.3,-32,0.51,-23
O=C(O)C1=C[C@@H](c2ccc(Br)cc2)C[C@@H](OCCCCO)O1,/,/,/,/,1.6,/
